TAAR1 antagonist: antagonists of human TAAR1. Q96RJ0. CHO RD-HGA16 TAAR1, Fluo-8 calcium fluorescence, antagonist. inhibition, % at 3 µM. hit rate 1.5% among 360,000. AID 624466;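 active means inhibition above a per-plate cutoff, the mean inhibition of test compounds on that plate plus 3 SD, cut at about 49% in these data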;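 further: 0% = DMSO plus EC80 beta-PEA response and 100% = DMSO alone without agonist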
Target sequence (Q96RJ0 whole entry, looked up): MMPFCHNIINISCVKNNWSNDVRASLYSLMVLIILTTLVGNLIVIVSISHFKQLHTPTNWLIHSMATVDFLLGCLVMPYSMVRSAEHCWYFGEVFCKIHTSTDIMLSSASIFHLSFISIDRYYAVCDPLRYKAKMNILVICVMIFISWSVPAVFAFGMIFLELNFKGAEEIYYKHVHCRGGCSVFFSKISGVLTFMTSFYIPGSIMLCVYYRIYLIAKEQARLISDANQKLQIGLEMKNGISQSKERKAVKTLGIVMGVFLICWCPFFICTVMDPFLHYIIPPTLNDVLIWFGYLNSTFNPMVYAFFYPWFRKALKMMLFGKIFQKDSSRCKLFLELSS
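test system = CHO RD-HGA16 cells bearing hTAAR1 | replication = singlicate | controls = DMSO-only wells and EC80 β-PEA-stimulated wells | reagent = EC80 β-phenethylamine stimulus | read-out basis = percent inhibition of PEA-evoked calcium signal, max/basal emission ratio | schedule = seeding 17-24 h prior, 75-min 37 °C, 30-min RT dye loading | signal = kinetic Fluo-8 calcium fluorescence measurement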
OX1R antag-1: blocks the human orexin 1 receptor; OX1R-expressing cells, FRET antagonist read-out; O43613; inhibition, % at 6.6 µM; hit rate 1.8% among 330,000; in the data active means inhibition mostly above about 38%, no sharp cut-off; inactive means mostly below about 40%;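 further: 0% = agonist challenge alone and 100% = reference antagonist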
Target sequence (O43613 whole entry, looked up): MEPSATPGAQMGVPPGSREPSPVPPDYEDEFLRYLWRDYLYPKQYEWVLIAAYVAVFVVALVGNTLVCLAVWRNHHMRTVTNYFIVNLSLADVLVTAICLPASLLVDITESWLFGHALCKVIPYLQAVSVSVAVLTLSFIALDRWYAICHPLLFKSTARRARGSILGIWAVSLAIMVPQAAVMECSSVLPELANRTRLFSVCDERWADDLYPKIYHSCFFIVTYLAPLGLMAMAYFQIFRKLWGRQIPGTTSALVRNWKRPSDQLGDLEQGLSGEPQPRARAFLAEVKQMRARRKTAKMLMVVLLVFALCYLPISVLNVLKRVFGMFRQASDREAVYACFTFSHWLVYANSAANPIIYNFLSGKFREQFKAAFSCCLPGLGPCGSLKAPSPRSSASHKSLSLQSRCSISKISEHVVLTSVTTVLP
NTR1 ag: activates human neurotensin receptor 1. NTR1-U2OS beta-arrestin-GFP spot imaging, agonist mode. hit rate 0.17% among 330,000. AID 493036. activation, % at 20 µM. P30989;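 active means activation at or above 40% of the spot to cytoplasm intensity ratio, with at least 20 cells analyzed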;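 further: 0% = DMSO without peptide and 100% = 100 nM NTR1 peptide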
OX1R antag-2: antagonists of human orexin 1 receptor | hit rate 0.43% among 330,000 | CHO/OX1R cells, Fluo-8 calcium fluorescence, orexin A | inhibition, % at 5 µM;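 active means inhibition above its plate's threshold, mean inhibition of all tested compounds on the plate plus 3 SD, cut at about 37% in these data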;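 further: 0% = orexin A challenge wells and 100% = SB-334867-A antagonist wells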
TAAR1 agonist: agonists of human TAAR1; Q96RJ0; activation, % at 3 µM; AID 624467; hit rate 0.99% among 360,000; CHO RD-HGA16 TAAR1, Fluo-8 calcium fluorescence; vehicle wells 0%, saturating PEA agonist 100%;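 active means activation above the mean activation of all test compounds in the run plus 3 SD, cut at about 38% in these data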
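Test system: RD-HGA16 (CHO) cells co-expressing Gα16 and hTAAR1 / Benchmarks: DMSO vehicle as 0%, PEA at EC100 as 100% / Repeats: no replicates (n 1) / Measure: % activation from peak over basal fluorescence ratio, DMSO-to-PEA scaled / Timing: 17-24 h plating, Fluo-8 75 min 37 °C, 30 min RT / Technique: kinetic Fluo-8 calcium fluorescence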
CHO parental Ca: counter-screen for OX1R antagonists: effect in parental CHO cells. inhibition, % at 5.6 µM. AID 463079. hit rate 0.63% among 330,000. parental CHO-K1, ATP-induced calcium, Fluo-8 fluorescence;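 active means inhibition above that plate's mean sample inhibition plus 3 SD, cut at about 26% in these data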;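 further: 0% = ATP-challenged DMSO wells and 100% = DMSO wells without ATP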
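test system = CHO parental line | reagent = ATP stimulus | measured by = intracellular calcium via Fluo-8 no-wash fluorescent dye | control set = ATP and no-ATP DMSO wells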
TAAR1 nonsel count: counter-screen for TAAR1 antagonists: nonselective antagonists; shares compounds with TAAR1 antagonist; counterscreen cell line, calcium fluorescence, antagonist mode; inhibition, % at 3 µM; hit rate 77% among 2,400; AID 651780; in the data active means inhibition above about 22%;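 further: CHO-Ga16 host cells stimulated with ATP at an EC80 level; 0% = agonist EC80 plus vehicle and 100% = vehicle without agonist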
TAAR1 ant conf: confirmation of human TAAR1 antagonists | shares compounds with TAAR1 antagonist | TAAR1-expressing cells, fluorescence antagonist read-out | inhibition, % at 3 µM | hit rate 40% among 2,400 | AID 651785; in the data active means inhibition above about 49%;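 further: CHO-Ga16 host cells challenged with agonist PEA near its EC80; 0% = agonist at EC80 plus vehicle and 100% = vehicle with no agonist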
Ga16 nonsel ag: nonselective Ga16 agonism, counter-screen. shares compounds with TAAR1 antagonist. Ga16-expressing cells, calcium fluorescence, agonist counterscreen. AID 651953. hit rate 18% among 2,400. activation, % at 3 µM; in the data active means activation above about 12%;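 further: 0% = vehicle wells and 100% = saturating stimulus response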
TAAR1 ag count: counter-screen for human TAAR1 antagonists: TAAR1 agonists; hTAAR1 cell line, fluorescence activation, agonist mode; hit rate 2% among 2,400; shares compounds with TAAR1 antagonist; AID 651955; activation, % at 3 µM; in the data active means activation above about 37%;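 further: CHO cells stably expressing TAAR1 with calcium dye readout; 0% = DMSO vehicle and 100% = full agonist response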
Numbers without * were called inactive; . = not tested or not shown. Compounds with a hit are over-represented: about 4% of the library has one in this group of screens.

SMILES | TAAR1 antagonist | OX1R antag-1 | NTR1 ag | OX1R antag-2 | TAAR1 agonist | CHO parental Ca | TAAR1 nonsel count | TAAR1 ant conf | Ga16 nonsel ag | TAAR1 ag count
CS(=O)(=O)c1ccc(C(=O)OCC(=O)NC(=O)C2COc3ccccc3O2)cc1[N+](=O)[O-] (stereo unspecified) | 2 | 22 | 5 | -4 | 11 | -16 | . | . | . | .
CC(=O)N1CCN(c2ccc(N3CCN(Cc4ccccc4)[C@H](C)C3)c(C)c2)[C@@H](C)C1 | -38 | . | . | . | 2 | . | . | . | . | .
O=C(COC(=O)c1ccc(O)cc1)Nc1cc(S(=O)(=O)N2CCCCCC2)ccc1Cl | 62* | . | . | . | 13 | . | 38* | 52* | 10 | 15
CCC(=O)c1ccc(OCC(=O)OCC(=O)Nc2ccc(C)c(S(=O)(=O)N3CCCCC3)c2)cc1 | 67* | 5 | -2 | 25 | 28 | 0 | 56* | 57* | 17* | 15
Nc1c(C(=O)Nn2cnnc2)cc([N+](=O)[O-])cc1[N+](=O)[O-] | . | 64 | 1 | 3 | . | -7 | . | . | . | .
Cc1ccccc1OCCn1cc(C(=S)N2CCCC2)c2ccccc21 | 5 | 30 | -5 | 15 | 5 | -7 | . | . | . | .
Cc1cc(C)c2c(N)c(C(=O)c3ccc(Cl)cc3Cl)sc2n1 | 76* | 16 | 28 | -13 | 2 | -22 | 37* | 55* | 7 | 3
CCSc1nnc([C@H](Cc2ccccc2)NC(=O)OC(C)(C)C)o1 | 6 | 14 | 7 | -31 | 5 | -19 | . | . | . | .
O=C(CSc1ncnc2c1nnn2-c1ccc(F)cc1)NCc1ccco1 | 64* | 18 | 4 | -4 | 37 | -6 | 14 | 9 | 5 | -2
CCNC(=O)CC1C(=O)N(c2ccc(F)cc2)C(=O)N1CCc1ccc(OC)cc1 (stereo unspecified) | 8 | 1 | 2 | -12 | 3 | -17 | . | . | . | .
O=C(c1cc(-c2ccncc2)nc2ccccc12)N1CCN(Cc2ccccc2)CC1 | 57* | 19 | 5 | 2 | 19 | -25 | 19 | 40 | 12* | 14
COc1cccc(CNCc2ccc(OC)cc2OC)c1 | -25 | 6 | 2 | -20 | 4 | -17 | . | . | . | .
CCOC(=O)N/N=C/c1c(C)c(C(=O)c2ccc(F)cc2)n2ccccc12 | 68* | 18 | 3 | -46 | 2 | -24 | 22* | 44 | 3 | -1
O=C([C@H](Cc1ccccc1)NS(=O)(=O)c1ccc(Cl)cc1)N1CC[C@@]2(O)CCCC[C@H]2C1 | 56* | 22 | 0 | -30 | 26 | -23 | 24* | 46 | 8 | 9
Cc1cc2c(nc1C)CCCN2S(=O)(=O)c1cccs1 | -16 | . | . | . | 0 | . | . | . | . | .
CCC(=O)N(CCc1ccccc1C)Cc1cc2ccc(C)cc2[nH]c1=O | 60* | 9 | 0 | -44 | 20 | -23 | 28* | 49* | 11 | 13
COCCNC(=O)c1ccc(C2SCC(=O)N2CCc2ccccc2)cc1 (stereo unspecified) | 4 | . | 1 | . | 3 | . | . | . | . | .
COc1ccc(CNC(=O)CN(C)S(=O)(=O)c2ccc(Cl)cc2)cc1 | -10 | 25 | 6 | -7 | 5 | -13 | . | . | . | .
CCCNC(=O)C1CCN(S(=O)(=O)c2cccc3nonc23)CC1 | -9 | 29 | 0 | -3 | 5 | -5 | . | . | . | .
COc1ccccc1Nc1ncc(C(=O)N2CCN(Cc3ccc(OC)c(OC)c3OC)CC2)c2ccccc12 | 71* | 12 | 5 | -37 | 9 | -9 | 27* | 45 | 5 | 4
CN(C)CCN(C(=O)C1CCN(S(=O)(=O)c2cccs2)CC1)c1nc2ccc(F)cc2s1 | -2 | 4 | 2 | -18 | 7 | -6 | . | . | . | .
COc1ccc(CNC(=O)CN(Cc2ccc(C)cc2)S(=O)(=O)c2ccc(Cl)cc2)cc1 | 59* | 12 | 5 | -10 | 13 | -4 | 38* | 36 | 6 | 6
CC1(Oc2cccc(F)c2)CCN(Cc2ccc(-c3ccccc3)o2)C1 (stereo unspecified) | -8 | . | . | . | 10 | . | . | . | . | .
Cc1ccc(C(=O)OCC(=O)Nc2cc(Cl)ccc2C#N)o1 | -11 | . | . | . | 1 | . | . | . | . | .
Cc1ccc(N(CC(=O)Nc2ccccc2C(=O)NCc2ccco2)S(=O)(=O)c2ccccc2)cc1C | 14 | 44 | 2 | -3 | 2 | -6 | . | . | . | .
SMILES | TAAR1 antagonist | OX1R antag-1 | NTR1 ag | OX1R antag-2 | TAAR1 agonist | CHO parental Ca | TAAR1 nonsel count | TAAR1 ant conf | Ga16 nonsel ag | TAAR1 ag count
O=C(Nc1nc(-c2cc(F)ccc2F)cs1)c1cccc(N2C(=O)CCC2=O)c1 | 75* | 25 | 4 | -10 | 29 | 25 | 48* | 60* | 22* | 18
O=C(NCCn1cccn1)C1CCC(=O)N(CCc2ccccc2)C1 (stereo unspecified) | -6 | 8 | 0 | -3 | 0 | -4 | . | . | . | .
CCOc1ccc(-c2ccc(/C=C3/C(=N)N4C(C)=CSC4=NC3=O)o2)c([N+](=O)[O-])c1 | 59* | 10 | 19 | 0 | 12 | 0 | 38* | 50* | 9 | 3
COc1ccc(-c2c(C#Cc3ccsc3)c3cc(-c4ccc(C(N)=O)cc4)ccc3n2C)cc1 | 102* | 9 | 2 | -20 | 5 | -10 | 12 | 90* | 0 | 0
CCc1nnc(NC(=O)c2ccc(Cl)c(S(=O)(=O)N3CCc4ccccc43)c2)s1 | 20 | 60 | 4 | -1 | 13 | 13 | . | . | . | .
Cc1ccc2[nH]c(O)c(N=NC(N)=S)c2c1 | -16 | 16 | 3 | 1 | 0 | 1 | . | . | . | .
COc1ccc(/C=N/NC(=O)c2ccc(COc3cccc4cccnc34)cc2)cc1OC | 54* | 50 | 2 | -27 | 10 | -23 | 27* | 44 | 6 | 3
O=C(CNC(=O)c1nc[nH]c1C(=O)NCc1ccccc1)OCc1ccccc1 | 67* | 37 | 15 | -19 | 16 | -18 | 37* | 57* | 5 | 7
N#CCc1ccccc1C(=O)OCC(=O)N(Cc1ccccc1)Cc1ccccc1 | 64* | 0 | 1 | 5 | 14 | 0 | 29* | 51* | 6 | 4
Cc1cc2nc(N3CCN(C(=O)c4ccco4)CC3)sc2cc1C | -10 | 7 | 1 | -10 | 4 | -3 | . | . | . | .
COc1ccc(S(=O)(=O)Cc2ccc(C(=O)N3CCN(c4ccc(Cl)cc4)CC3)o2)cc1 | 72* | 13 | 3 | 10 | 5 | 41* | 33* | 36 | 9 | 7

Screening data from PubChem.
